According to ChEMBL document CHEMBL3763144, “Optimization of a Novel Series of Ataxia-Telangiectasia Mutated Kinase Inhibitors as Potential Radiosensitizing Agents” (J Med Chem, 2016):

Columns and labels:
[1] = Permeability of the compound at 10 uM after 30 mins by PAMPA; assay type: ADME; conditions: read-out: permeability
[2] = Half life in CD-1 mouse liver microsomes by UPLC-MS analysis; assay type: ADME
[3] = Half life in rat liver microsomes by UPLC-MS analysis; assay type: ADME
[4] = Half life in human liver microsomes by UPLC-MS analysis; assay type: ADME
[5] = Half life in dog liver microsomes by UPLC-MS analysis; assay type: ADME, Canis lupus familiaris
[6] = Intrinsic clearance in CD-1 mouse liver microsomes after 0.5 to 4 hrs by UPLC-MS analysis; assay type: ADME; conditions: read-out: CLH
[7] = Intrinsic clearance in rat liver microsomes after 0.5 to 4 hrs by UPLC-MS analysis; assay type: ADME; conditions: read-out: CLH
[8] = Intrinsic clearance in human liver microsomes after 0.5 to 4 hrs by UPLC-MS analysis; assay type: ADME; conditions: read-out: CLH
[9] = Intrinsic clearance in dog liver microsomes after 0.5 to 4 hrs by UPLC-MS analysis; assay type: ADME, Canis lupus familiaris; conditions: read-out: CLH
Plasma [10] = experiment: Stability in mouse plasma assessed as compound stability time by UPLC-MS analysis; assay type: ADME, cell-free
Plasma [11] = experiment: Stability in rat plasma assessed as compound stability time by UPLC-MS analysis; assay type: ADME, cell-free
Plasma [12] = experiment: Stability in human plasma assessed as compound stability time by UPLC-MS analysis; assay type: ADME, cell-free
[13] = Stability of the compound in phosphate buffered saline assessed as compound stability time at pH 7.4 by UPLC-MS analysis; assay type: physicochemical; conditions: buffer
[14] = Stability of the compound in phosphate buffered saline assessed as compound stability time at pH 5 by UPLC-MS analysis; assay type: physicochemical; conditions: buffer
[15] = Stability of the compound in phosphate buffered saline assessed as compound stability time at pH 3 by UPLC-MS analysis; assay type: physicochemical; conditions: buffer
[16] = Half life of the compound in aqueous buffer; assay type: physicochemical
[17] = Cmax in C57BL/6 mouse at 20 mg/kg, iv by UPLC-MS analysis; assay type: ADME, organism-based; design: dose 20 mg/kg, route intravenous; conditions: in vivo
Method in brief: (§1)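 Female C57BL/6 mice, 22-27 g; single tail-vein injection at 10 or 20 mg/kg (vehicle groups at 0) in EtOH/PPG/PBS pH 7.4 5/45/50 with HβCD 10 mM and 5% DMSO, 4 ml/kg. Blood taken at 5, 15, 30 min, 1, 4, 24 h, one mouse per time point, and at 48 h. EDTA plasma mixed with acetonitrile containing warfarin internal standard; UPLC/MS quantitation by peak-area ratio.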

[18] = Tmax in C57BL/6 mouse at 20 mg/kg, iv by UPLC-MS analysis; assay type: ADME, organism-based; conditions: in vivo
Method in brief: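 Female C57BL/6 mice (22-27 g) received a single tail-vein injection at 4 ml/kg in 5/45/50 EtOH/PPG/PBS (pH 7.4) with 10 mM HβCD and 5% DMSO. Groups were 0, 10 and 20 mg/kg. Blood was drawn retro-orbitally at 5, 15, 30 min, 1, 4, 24 and 48 h into EDTA. Plasma was precipitated with acetonitrile containing 2 uM warfarin as internal standard and quantified by UPLC/MS from the analyte/internal-standard peak-area ratio.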

Mus musculus [19] = organism: Mus musculus; experiment: Drug metabolism in C57BL/6 mouse assessed as 4-(5-amino-3-(pyridin-2-yl)-1H-1,2,4-triazol-1-yl)-7-methoxyquinazolin-6-ol formation by qualitative tandem mass spectrometric analysis; assay type: ADME, organism-based; conditions: in vivo
Mus musculus [20] = organism: Mus musculus; experiment: Drug metabolism in C57BL/6 mouse assessed as 4-(5-amino-3-(pyridin-2-yl)-1H-1,2,4-triazol-1-yl)quinazoline-6,7,8-triol formation by qualitative tandem mass spectrometric analysis; assay type: ADME, organism-based; conditions: in vivo
Mus musculus [21] = organism: Mus musculus; experiment: Drug metabolism in C57BL/6 mouse assessed as (2S,3S,4S,5R,6S)-6-(4-(5-amino-3-(pyridin-2-yl)-1H-1,2,4-triazol-1-yl)-7-methoxyquinazolin-6-yloxy)-3,4,5-trihydroxytetrahydro-2H-pyran-2-carboxylic acid formation by qualitative tandem mass spectrometric analysis; assay type: ADME, organism-based; conditions: in vivo
[22] = Clearance in C57BL/6 mouse at 10 mg/kg, iv; assay type: ADME, organism-based; conditions: in vivo; method in brief: as §1
[23] = Half life in C57BL/6 mouse at 10 mg/kg, iv; assay type: ADME, organism-based; conditions: in vivo; method in brief: as §1
[24] = Half life in C57BL/6 mouse at 20 mg/kg, iv by UPLC-MS analysis; assay type: ADME, organism-based; conditions: in vivo; method in brief: as §1
Mus musculus [25] = organism: Mus musculus; experiment: Drug level in C57BL/6 mouse treated with 1-(6,7-Dimethoxyquinazolin-4-yl)-3-(pyridin-2-yl)-1H-1,2,4-triazol-5-amine by qualitative tandem mass spectrometric analysis; assay type: ADME, organism-based; conditions: in vivo

| Papp at 0.5 h, 10 µM [1] [×10⁻⁶ cm/s] | half-life [2] [h] | half-life [3] [h] | half-life [4] [h] | half-life [5] [h] | CLint scaled [6] [mL/min/kg] | CLint scaled [7] [mL/min/kg] | CLint scaled [8] [mL/min/kg] | CLint scaled [9] [mL/min/kg] | Stability (Plasma [10]) [h] | Stability (Plasma [11]) [h] | Stability (Plasma [12]) [h] | Stability [13] [h] | Stability [14] [h] | Stability [15] [h] | Cmax [17] [µM] | Drug metabolism (Mus musculus [25]) | also measured | Compound |
| --- | --- | --- | --- | --- | --- | --- | --- | --- | --- | --- | --- | --- | --- | --- | --- | --- | --- | --- |
| 95.9 | 0.9 | 0.8 | 3.4 | 0.6 | 61.7 | 57.8 | 6.1 | 52.5 | > 48 | 19 | > 48 | > 48 | > 48 | > 48 | 4 | – | half-life [16]: > 48 h; Tmax [18]: 5 min; Drug metabolism (Mus musculus [19]): metabolite_detected; Drug metabolism (Mus musculus [20]): metabolite_detected; Drug metabolism (Mus musculus [21]): metabolite_detected; clearance [22]: 2.67 mL/min; half-life [23]: 1 h | COc1cc2ncnc(-n3nc(-c4ccccn4)nc3N)c2cc1OC |
| 196 | 2 | > 4 | > 4 | > 4 | 27.1 | < 11.7 | < 5.2 | < 8.3 | > 48 | > 24 | > 48 | > 24 | > 24 | > 24 | 9.5 | – | half-life [24]: 19 h | COCCOc1cc2c(-n3nc(-c4ccccn4)nc3N)ncnc2cc1OC |
| – | – | – | – | – | – | – | – | – | – | – | – | – | – | – | – | metabolite_detected | – | COc1cc2ncnc(-n3nc(-c4ccccn4)nc3N)c2cc1O |
| – | – | – | – | – | – | – | – | – | – | – | – | – | – | – | – | metabolite_detected | – | Nc1nc(-c2ccccn2)nn1-c1ncnc2c(O)c(O)c(O)cc12 |
| 16.6 | 2.4 | > 4 | 1.6 | > 4 | 22.9 | < 11.7 | 12.9 | < 8.3 | > 48 | – | > 48 | > 48 | > 48 | > 48 | 5.8 | – | – | COCCOc1cc2ncnc(-n3nc(-c4ccccn4)nc3N)c2cc1OCCOC |
| 432 | 0.2 | 1 | 1.1 | > 4 | 329 | 45.1 | 18.8 | < 7.9 | > 24 | > 24 | > 24 | > 24 | > 24 | > 24 | – | – | – | COc1cc2ncnc(-n3nc(-c4ccccn4)nc3N)c2cc1OCCCNC(=O)OC(C)C |
| – | – | – | – | – | – | – | – | – | – | – | – | – | – | – | – | metabolite_detected | – | COc1cc2ncnc(-n3nc(-c4ccccn4)nc3N)c2cc1O[C@@H]1O[C@H](C(=O)O)[C@@H](O)[C@H](O)[C@H]1O |
